Laboratory results published in ChEMBL document CHEMBL4689842, “EUbOPEN Chemogenomics Library wave 1” (2021).

Columns and labels:
Assay type in all cases: toxicity, cell-based
Fibroblast [1] = assay: Incucyte cell viability with human fibroblast; conditions: 10 µM, compound concentration 10 uM; further: filed as whole numbers so only -1 and 0 and 1 occur
U2OS = assay: Incucyte cell viability with U2OS; conditions: human, 10 µM, compound concentration 10 uM; further: filed as whole numbers so only -1 and 0 and 1 occur
Fibroblast [2] = assay: Multiplex assay against human fibroblast
Outline: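 Live cells carried four stains from seeding: Hoechst33342, BioTracker Green Microtubule Cytoskeleton Dye, MitoTracker Red and Annexin V Alexa Fluor 680. They were imaged on a CQ1 microscope at 37°C and 5% CO2 after compound addition. Using CellPathfinder machine-learning gating, cells were split into Hoechst high-intensity objects or normal cells, normal cells into healthy, pyknosed or fragmented nuclei, and pyknosed cells into mitotic or apoptotic; tubulin, mitochondrial-mass and membrane-permeability phenotypes are per cents of healthy-nucleus cells.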

[3] = 0 h, replicate number 1, timepoint 0 hours
[4] = 12 h, replicate number 1, timepoint 12 hours
[5] = 18 h, replicate number 1, timepoint 18 hours
[6] = 24 h, replicate number 1, timepoint 24 hours
[7] = 12 h, 1 µM, compound concentration 1 uM, replicate 1
[8] = 12 h, 1 µM, compound concentration 1 uM, replicate 2
[9] = 12 h, 10 µM, compound concentration 10 uM, replicate 1
[10] = 12 h, 10 µM, compound concentration 10 uM, replicate 2
[11] = 24 h, 1 µM, compound concentration 1 uM, replicate 1
[12] = 24 h, 1 µM, compound concentration 1 uM, replicate 2
[13] = 24 h, 10 µM, compound concentration 10 uM, replicate 1
[14] = 24 h, 10 µM, compound concentration 10 uM, replicate 2
[15] = 48 h, 1 µM, compound concentration 1 uM, replicate 1
[16] = 48 h, 1 µM, compound concentration 1 uM, replicate 2
[17] = 48 h, 10 µM, compound concentration 10 uM, replicate 1
[18] = 48 h, 10 µM, compound concentration 10 uM, replicate 2

SMILES: CC(Cc1ccc(O)c(O)c1)C(C)Cc1ccc(O)c(O)c1 (stereo not drawn) [NORDIHYDROGUAIARETIC ACID]
- Growth Rate (Fibroblast [1]; [3]): 0
- Growth Rate (Fibroblast [1]; 6 h, replicate number 1, timepoint 6 hours): 0
- Growth Rate (Fibroblast [1]; [4]): 0
- Growth Rate (Fibroblast [1]; [5]): 0
- Growth Rate (Fibroblast [1]; [6]): 0
- Growth Rate (U2OS; [3]): 0
- Growth Rate (U2OS; 6 h, replicate number 2, timepoint 6 hours): 0
- Growth Rate (U2OS; [4]): 0
- Growth Rate (U2OS; [5]): 0
- Growth Rate (U2OS; [6]): 0
- Population Apoptotic (%) (Fibroblast [2]; [7]): 66%
- Population Fragmented Nuclei (%) (Fibroblast [2]; [7]): 19%
- Population Healthy Nuclei (%) (Fibroblast [2]; [7]): 50%
- Population Hoechst High Intensity Objects (%) (Fibroblast [2]; [7]): 5%
- Population Membrane Permeable-Phenotype (%) (Fibroblast [2]; [7]): 19%
- Population Mitochondria Different-Phenotype (%) (Fibroblast [2]; [7]): 4%
- Population Mitotic Cells (%) (Fibroblast [2]; [7]): 33%
- Population Normal (%) (Fibroblast [2]; [7]): 94%
- Population Pyknosed Nuclei (%) (Fibroblast [2]; [7]): 29%
- Population Tubulin-Different-Phenotype (%) (Fibroblast [2]; [7]): 19%
- Total Cell Count (Fibroblast [2]; [7]): 170
- Population Apoptotic (%) (Fibroblast [2]; [8]): 0%
- Population Fragmented Nuclei (%) (Fibroblast [2]; [8]): 3%
- Population Healthy Nuclei (%) (Fibroblast [2]; [8]): 93%
- Population Hoechst High Intensity Objects (%) (Fibroblast [2]; [8]): 15%
- Population Membrane Permeable-Phenotype (%) (Fibroblast [2]; [8]): 0%
- Population Mitochondria Different-Phenotype (%) (Fibroblast [2]; [8]): 1%
- Population Mitotic Cells (%) (Fibroblast [2]; [8]): 100%
- Population Normal (%) (Fibroblast [2]; [8]): 84%
- Population Pyknosed Nuclei (%) (Fibroblast [2]; [8]): 3%
- Population Tubulin-Different-Phenotype (%) (Fibroblast [2]; [8]): 25%
- Population Apoptotic (%) (Fibroblast [2]; [9]): 87%
- Population Fragmented Nuclei (%) (Fibroblast [2]; [9]): 19%
- Population Healthy Nuclei (%) (Fibroblast [2]; [9]): 46%
- Population Hoechst High Intensity Objects (%) (Fibroblast [2]; [9]): 14%
- Population Membrane Permeable-Phenotype (%) (Fibroblast [2]; [9]): 18%
- Population Mitochondria Different-Phenotype (%) (Fibroblast [2]; [9]): 6%
- Population Mitotic Cells (%) (Fibroblast [2]; [9]): 12%
- Population Normal (%) (Fibroblast [2]; [9]): 85%
- Population Pyknosed Nuclei (%) (Fibroblast [2]; [9]): 33%
- Population Tubulin-Different-Phenotype (%) (Fibroblast [2]; [9]): 13%
- Population Apoptotic (%) (Fibroblast [2]; [10]): 0%
- Population Fragmented Nuclei (%) (Fibroblast [2]; [10]): 2%
- Population Healthy Nuclei (%) (Fibroblast [2]; [10]): 91%
- Population Hoechst High Intensity Objects (%) (Fibroblast [2]; [10]): 6%
- Population Membrane Permeable-Phenotype (%) (Fibroblast [2]; [10]): 2%
- Population Mitochondria Different-Phenotype (%) (Fibroblast [2]; [10]): 10%
- Population Mitotic Cells (%) (Fibroblast [2]; [10]): 100%
- Population Normal (%) (Fibroblast [2]; [10]): 93%
- Population Pyknosed Nuclei (%) (Fibroblast [2]; [10]): 5%
- Population Tubulin-Different-Phenotype (%) (Fibroblast [2]; [10]): 38%
- Total Cell Count (Fibroblast [2]; [10]): 70
- Population Apoptotic (%) (Fibroblast [2]; [11]): 50%
- Population Fragmented Nuclei (%) (Fibroblast [2]; [11]): 20%
- Population Healthy Nuclei (%) (Fibroblast [2]; [11]): 63%
- Population Hoechst High Intensity Objects (%) (Fibroblast [2]; [11]): 6%
- Population Membrane Permeable-Phenotype (%) (Fibroblast [2]; [11]): 22%
- Population Mitochondria Different-Phenotype (%) (Fibroblast [2]; [11]): 3%
- Population Mitotic Cells (%) (Fibroblast [2]; [11]): 50%
- Population Normal (%) (Fibroblast [2]; [11]): 93%
- Population Pyknosed Nuclei (%) (Fibroblast [2]; [11]): 16%
- Population Tubulin-Different-Phenotype (%) (Fibroblast [2]; [11]): 25%
- Total Cell Count (Fibroblast [2]; [11]): 165
- Population Apoptotic (%) (Fibroblast [2]; [12]): 0%
- Population Fragmented Nuclei (%) (Fibroblast [2]; [12]): 2%
- Population Healthy Nuclei (%) (Fibroblast [2]; [12]): 94%
- Population Hoechst High Intensity Objects (%) (Fibroblast [2]; [12]): 7%
- Population Membrane Permeable-Phenotype (%) (Fibroblast [2]; [12]): 0%
- Population Mitochondria Different-Phenotype (%) (Fibroblast [2]; [12]): 8%
- Population Mitotic Cells (%) (Fibroblast [2]; [12]): 100%
- Population Normal (%) (Fibroblast [2]; [12]): 92%
- Population Pyknosed Nuclei (%) (Fibroblast [2]; [12]): 2%
- Population Tubulin-Different-Phenotype (%) (Fibroblast [2]; [12]): 23%
- Population Apoptotic (%) (Fibroblast [2]; [13]): 87%
- Population Fragmented Nuclei (%) (Fibroblast [2]; [13]): 18%
- Population Healthy Nuclei (%) (Fibroblast [2]; [13]): 62%
- Population Hoechst High Intensity Objects (%) (Fibroblast [2]; [13]): 17%
- Population Membrane Permeable-Phenotype (%) (Fibroblast [2]; [13]): 7%
- Population Mitochondria Different-Phenotype (%) (Fibroblast [2]; [13]): 5%
- Population Mitotic Cells (%) (Fibroblast [2]; [13]): 12%
- Population Normal (%) (Fibroblast [2]; [13]): 82%
- Population Pyknosed Nuclei (%) (Fibroblast [2]; [13]): 19%
- Population Tubulin-Different-Phenotype (%) (Fibroblast [2]; [13]): 7%
- Population Apoptotic (%) (Fibroblast [2]; [14]): 16%
- Population Fragmented Nuclei (%) (Fibroblast [2]; [14]): 2%
- Population Healthy Nuclei (%) (Fibroblast [2]; [14]): 90%
- Population Hoechst High Intensity Objects (%) (Fibroblast [2]; [14]): 5%
- Population Membrane Permeable-Phenotype (%) (Fibroblast [2]; [14]): 1%
- Population Mitochondria Different-Phenotype (%) (Fibroblast [2]; [14]): 9%
- Population Mitotic Cells (%) (Fibroblast [2]; [14]): 83%
- Population Normal (%) (Fibroblast [2]; [14]): 94%
- Population Pyknosed Nuclei (%) (Fibroblast [2]; [14]): 7%
- Population Tubulin-Different-Phenotype (%) (Fibroblast [2]; [14]): 61%
- Population Apoptotic (%) (Fibroblast [2]; [15]): 60%
- Population Fragmented Nuclei (%) (Fibroblast [2]; [15]): 20%
- Population Healthy Nuclei (%) (Fibroblast [2]; [15]): 75%
- Population Hoechst High Intensity Objects (%) (Fibroblast [2]; [15]): 8%
- Population Membrane Permeable-Phenotype (%) (Fibroblast [2]; [15]): 25%
- Population Mitochondria Different-Phenotype (%) (Fibroblast [2]; [15]): 0%
- Population Mitotic Cells (%) (Fibroblast [2]; [15]): 40%
- Population Normal (%) (Fibroblast [2]; [15]): 91%
- Population Pyknosed Nuclei (%) (Fibroblast [2]; [15]): 3%
- Population Tubulin-Different-Phenotype (%) (Fibroblast [2]; [15]): 16%
- Total Cell Count (Fibroblast [2]; [15]): 162
- Population Apoptotic (%) (Fibroblast [2]; [16]): 66%
- Population Fragmented Nuclei (%) (Fibroblast [2]; [16]): 25%
- Population Healthy Nuclei (%) (Fibroblast [2]; [16]): 70%
- Population Hoechst High Intensity Objects (%) (Fibroblast [2]; [16]): 20%
- Population Membrane Permeable-Phenotype (%) (Fibroblast [2]; [16]): 17%
- Population Mitotic Cells (%) (Fibroblast [2]; [16]): 33%
- Population Normal (%) (Fibroblast [2]; [16]): 80%
- Population Pyknosed Nuclei (%) (Fibroblast [2]; [16]): 4%
- Population Tubulin-Different-Phenotype (%) (Fibroblast [2]; [16]): 21%
- Total Cell Count (Fibroblast [2]; [16]): 90
- Population Apoptotic (%) (Fibroblast [2]; [17]): 92%
- Population Fragmented Nuclei (%) (Fibroblast [2]; [17]): 33%
- Population Healthy Nuclei (%) (Fibroblast [2]; [17]): 52%
- Population Hoechst High Intensity Objects (%) (Fibroblast [2]; [17]): 15%
- Population Membrane Permeable-Phenotype (%) (Fibroblast [2]; [17]): 6%
- Population Mitotic Cells (%) (Fibroblast [2]; [17]): 7%
- Population Normal (%) (Fibroblast [2]; [17]): 84%
- Population Pyknosed Nuclei (%) (Fibroblast [2]; [17]): 14%
- Population Tubulin-Different-Phenotype (%) (Fibroblast [2]; [17]): 0%
- Population Apoptotic (%) (Fibroblast [2]; [18]): 100%
- Population Fragmented Nuclei (%) (Fibroblast [2]; [18]): 20%
- Population Healthy Nuclei (%) (Fibroblast [2]; [18]): 77%
- Population Hoechst High Intensity Objects (%) (Fibroblast [2]; [18]): 11%
- Population Membrane Permeable-Phenotype (%) (Fibroblast [2]; [18]): 9%
- Population Mitochondria Different-Phenotype (%) (Fibroblast [2]; [18]): 0%
- Population Mitotic Cells (%) (Fibroblast [2]; [18]): 0%
- Population Normal (%) (Fibroblast [2]; [18]): 88%
- Population Pyknosed Nuclei (%) (Fibroblast [2]; [18]): 1%
- Population Tubulin-Different-Phenotype (%) (Fibroblast [2]; [18]): 2%
